In ChEMBL document CHEMBL4414601 (J Med Chem, 2019):
Values after ≈ are worked out from the molar mass of the structure shown.

How the values were obtained:
[1] = Aqueous solubility of compound; conditions: buffer
[2] = system: Plasmodium falciparum; assay: Antiplasmodial activity against […] of Plasmodium falciparum NF54 assessed as reduction in male gametocytes activation preincubated for 48 hrs followed by gametocytes activation and measured after 24 hrs by fluorescence based automated inverted microscopic analysis; assay type: functional, organism-based
Method in brief: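 Gametocyte activation was triggered by reduced temperature and ookinete medium containing xanthurenic acid. Male exflagellation centres were detected from a 10-frame video, scoring pixel changes caused by flagellar movement shifting surrounding cells.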

[3] = system: Plasmodium falciparum; assay: Antiplasmodial activity against […] of Plasmodium falciparum NF54 assessed as reduction in female gametocytes activation preincubated for 48 hrs followed by gametocytes activation and measured after 24 hrs by fluorescence based automated inverted microscopic analysis; assay type: functional, organism-based
Method in brief: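 NF54 gametocytes were activated by lowered temperature plus ookinete medium with xanthurenic acid and anti-Pfs25-Cy3 antibody (1/2000 final dilution). Cultures were then kept at 26 °C for 24 h in the dark. Activated females were counted by Cy3 anti-Pfs25 fluorescence, with events gated on size, roundness and fluorescence intensity.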

[4] = molecular target: T1, Beta-2 adrenergic receptor (Homo sapiens, UniProt P07550); assay: Agonist activity at human beta2 adrenoceptor
T1 sequence (P07550 whole entry): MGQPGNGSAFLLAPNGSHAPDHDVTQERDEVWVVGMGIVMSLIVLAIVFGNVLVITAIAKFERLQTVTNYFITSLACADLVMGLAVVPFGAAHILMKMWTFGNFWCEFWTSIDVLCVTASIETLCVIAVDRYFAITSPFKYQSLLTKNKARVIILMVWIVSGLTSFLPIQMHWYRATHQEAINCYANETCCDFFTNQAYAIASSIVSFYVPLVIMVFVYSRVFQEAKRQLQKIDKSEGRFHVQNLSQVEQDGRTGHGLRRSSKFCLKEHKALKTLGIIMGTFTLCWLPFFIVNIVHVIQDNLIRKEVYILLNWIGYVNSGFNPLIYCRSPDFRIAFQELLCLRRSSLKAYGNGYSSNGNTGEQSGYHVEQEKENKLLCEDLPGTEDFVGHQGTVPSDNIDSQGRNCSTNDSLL

[5] = molecular target: T1, Beta-2 adrenergic receptor; assay: Antagonist activity at human beta2 adrenoceptor
[6] = molecular target: T2, Nuclear receptor subfamily 1 group I member 2 (Homo sapiens, UniProt O75469); assay: Agonist activity at human PXR
T2 sequence (O75469 whole entry): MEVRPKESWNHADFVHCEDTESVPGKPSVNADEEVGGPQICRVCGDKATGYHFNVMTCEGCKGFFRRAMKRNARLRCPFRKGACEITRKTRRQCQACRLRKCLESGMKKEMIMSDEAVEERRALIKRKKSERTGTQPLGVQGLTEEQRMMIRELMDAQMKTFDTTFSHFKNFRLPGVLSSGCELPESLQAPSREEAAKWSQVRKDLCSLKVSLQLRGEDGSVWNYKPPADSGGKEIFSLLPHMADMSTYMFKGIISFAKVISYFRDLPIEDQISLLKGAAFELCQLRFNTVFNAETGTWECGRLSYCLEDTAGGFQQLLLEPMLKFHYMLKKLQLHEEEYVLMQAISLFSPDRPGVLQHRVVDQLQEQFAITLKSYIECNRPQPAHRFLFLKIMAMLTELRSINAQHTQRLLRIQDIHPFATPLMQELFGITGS

[7] = molecular target: Voltage-gated potassium channel, IKs; KCNQ1(Kv7.1)/KCNE1(MinK) (Homo sapiens, UniProt P15382+P51787); assay: Inhibition of human KCNQ1/KCNE1
Chain of Voltage-gated potassium channel, IKs; KCNQ1(Kv7.1)/KCNE1(MinK) (P51787 whole entry): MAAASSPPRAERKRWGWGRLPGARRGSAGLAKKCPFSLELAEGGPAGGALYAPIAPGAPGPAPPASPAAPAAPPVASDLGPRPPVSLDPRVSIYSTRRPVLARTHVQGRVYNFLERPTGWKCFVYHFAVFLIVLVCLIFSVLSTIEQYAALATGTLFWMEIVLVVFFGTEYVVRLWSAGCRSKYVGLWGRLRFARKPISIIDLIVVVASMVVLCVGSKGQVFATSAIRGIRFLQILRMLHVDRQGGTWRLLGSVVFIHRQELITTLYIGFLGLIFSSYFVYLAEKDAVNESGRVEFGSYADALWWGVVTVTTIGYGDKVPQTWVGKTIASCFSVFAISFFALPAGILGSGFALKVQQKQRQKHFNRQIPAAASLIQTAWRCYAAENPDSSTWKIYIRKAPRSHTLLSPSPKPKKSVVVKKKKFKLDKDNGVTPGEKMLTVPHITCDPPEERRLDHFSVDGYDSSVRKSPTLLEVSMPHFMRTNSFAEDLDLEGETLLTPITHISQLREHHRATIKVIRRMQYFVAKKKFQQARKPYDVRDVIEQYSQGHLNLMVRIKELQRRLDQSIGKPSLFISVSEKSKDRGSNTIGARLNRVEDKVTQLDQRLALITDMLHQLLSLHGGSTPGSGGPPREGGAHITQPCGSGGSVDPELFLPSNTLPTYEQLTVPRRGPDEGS

[8] = system: Plasmodium falciparum; assay: Antiplasmodial activity against Plasmodium falciparum 3D7A asexual erythrocytic stage assessed as reduction in [3H]hypoxanthine incorporation preincubated for 48 hrs followed by [3H]hypoxanthine addition and measured after 24 hrs by microbeta scintillation counting method; assay type: functional, organism-based
[9] = system: Plasmodium falciparum; assay: (§1) Antiplasmodial activity against Plasmodium falciparum 3D7A asexual erythrocytic stage assessed as reduction in [3H]hypoxanthine incorporation preincubated for 72 hrs followed by [3H]hypoxanthine addition and measured after 24 hrs by microbeta scintillation counting method; assay type: functional, organism-based
[10] = system: Plasmodium falciparum; assay: as §1, with “3D7A harboring with PKG T618Q mutant” for “3D7A”; assay type: functional, organism-based
[11] = molecular target: T3, Calcium-dependent protein kinase 4 (Plasmodium falciparum (isolate 3D7), UniProt Q8IBS5); assay: Binding affinity to CDPK4 in Plasmodium falciparum 3D7 blood stage extract incubated for 1 hr by kinobeads based pull down assay; conditions: read-out: Kd(app)
T3 sequence (Q8IBS5 whole entry): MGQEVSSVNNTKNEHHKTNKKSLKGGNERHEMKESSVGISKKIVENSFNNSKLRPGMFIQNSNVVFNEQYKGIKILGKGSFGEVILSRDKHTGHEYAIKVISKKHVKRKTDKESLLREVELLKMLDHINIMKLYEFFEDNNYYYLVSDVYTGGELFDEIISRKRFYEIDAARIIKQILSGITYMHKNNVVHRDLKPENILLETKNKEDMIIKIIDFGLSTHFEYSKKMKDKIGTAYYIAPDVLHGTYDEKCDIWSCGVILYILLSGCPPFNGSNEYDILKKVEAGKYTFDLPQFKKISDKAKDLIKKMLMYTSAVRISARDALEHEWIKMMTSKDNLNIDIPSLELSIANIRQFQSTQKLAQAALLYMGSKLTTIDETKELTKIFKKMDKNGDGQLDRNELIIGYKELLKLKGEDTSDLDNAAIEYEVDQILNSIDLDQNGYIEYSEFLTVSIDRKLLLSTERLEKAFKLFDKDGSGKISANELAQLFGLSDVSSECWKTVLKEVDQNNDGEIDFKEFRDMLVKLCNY
Method in brief: (§2)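 Chemoproteomic competition used kinobeads or Sepharose beads derivatized with ligand at 1 mM. Free compound was tested at six concentrations between 0.08 and 20 μM, in two independent experiments. Proteins were SP3-digested, TMT 10-plex labelled and measured by LC-MS/MS. IC50s came from competition curves, and apparent Kd was corrected for protein depletion by the beads.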

[12] = molecular target: T3, Calcium-dependent protein kinase 4; assay: Binding affinity to CDPK4 in Plasmodium falciparum 3D7 blood stage extract incubated for 1 hr in presence of ATP-competitive kinase inhibitor by kinobeads based pull down assay; conditions: read-out: Kd(app); method in brief: as §2
[13] = molecular target: Calcium-dependent protein kinase 1 (Plasmodium falciparum, UniProt P62344); assay: Binding affinity to CDPK1 in Plasmodium falciparum 3D7 blood stage extract incubated for 1 hr by kinobeads based pull down assay; conditions: read-out: Kd(app); method in brief: as §2
Chain of Calcium-dependent protein kinase 1 (P62344 whole entry): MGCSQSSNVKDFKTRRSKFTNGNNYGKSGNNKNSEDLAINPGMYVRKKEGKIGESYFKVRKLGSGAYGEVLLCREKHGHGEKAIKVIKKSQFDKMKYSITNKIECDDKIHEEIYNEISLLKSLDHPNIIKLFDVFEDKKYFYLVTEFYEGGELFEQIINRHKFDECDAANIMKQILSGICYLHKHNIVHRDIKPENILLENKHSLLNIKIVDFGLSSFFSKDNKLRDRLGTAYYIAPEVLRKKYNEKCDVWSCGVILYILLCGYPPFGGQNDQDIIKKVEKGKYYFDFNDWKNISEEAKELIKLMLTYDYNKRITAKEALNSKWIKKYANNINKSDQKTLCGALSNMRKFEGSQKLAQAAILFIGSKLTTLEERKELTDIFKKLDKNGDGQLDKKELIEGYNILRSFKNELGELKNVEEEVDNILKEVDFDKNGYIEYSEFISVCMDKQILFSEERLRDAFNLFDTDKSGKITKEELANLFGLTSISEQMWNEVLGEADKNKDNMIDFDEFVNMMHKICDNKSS

[14] = Binding affinity to zinc finger (CCCH type) protein in Plasmodium falciparum 3D7 blood stage extract incubated for 1 hr by kinobeads based pull down assay; conditions: read-out: Kd(app)
[15] = Binding affinity to zinc finger (CCCH type) protein in Plasmodium falciparum 3D7 blood stage extract incubated for 1 hr in presence of ATP-competitive kinase inhibitor by kinobeads based pull down assay; conditions: read-out: Kd(app)
[16] = molecular target: T4, Casein kinase I (Plasmodium falciparum (isolate 3D7), UniProt Q8IHZ9); assay: Binding affinity to CK1 in Plasmodium falciparum 3D7 blood stage extract incubated for 1 hr by kinobeads based pull down assay; conditions: read-out: Kd(app)
T4 sequence (Q8IHZ9 whole entry): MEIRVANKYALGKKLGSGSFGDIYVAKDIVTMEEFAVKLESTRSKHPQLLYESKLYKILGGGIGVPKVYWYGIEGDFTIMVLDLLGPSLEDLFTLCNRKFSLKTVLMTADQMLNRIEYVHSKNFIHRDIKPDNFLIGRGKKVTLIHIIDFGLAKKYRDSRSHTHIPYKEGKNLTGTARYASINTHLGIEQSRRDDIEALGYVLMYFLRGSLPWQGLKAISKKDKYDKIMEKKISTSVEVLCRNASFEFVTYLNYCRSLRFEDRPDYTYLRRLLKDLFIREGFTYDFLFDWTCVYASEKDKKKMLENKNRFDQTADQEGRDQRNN
Method in brief: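 Chemoproteomic competition binding: Sepharose beads derivatized at 1 mM with the immobilized ligand (kinobeads prepared likewise). Free compound competed at six concentrations, 0.08–20 μM. Proteins were SP3-digested, TMT 10-plex labelled and quantified by LC-MS/MS on an Orbitrap. IC50 from the competition curve; apparent Kd corrected for protein depletion by the beads. Two independent experiments.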

[17] = Binding affinity to GSK3 in Plasmodium falciparum 3D7 blood stage extract incubated for 1 hr by kinobeads based pull down assay; conditions: read-out: Kd(app)
Method in brief: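 The free compound competed over six concentrations from 0.08 to 20 μM. Proteins were digested by a modified SP3 protocol, labelled with TMT 10-plex and quantified by LC-MS/MS. Apparent Kd was derived from IC50 corrected for bead depletion. Two independent experiments were run.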

Work on `Cc1cc(Nc2nccc(-c3sc(C4CCNCC4)nc3-c3ccc(F)cc3)n2)ccn1` yielded a solubility [1] of 410 µM (≈ 183 µg/mL), an EC50 [2] of 300 nM and an EC50 [3] of 400 nM. It also gave an EC50 [4] greater than 100000 nM, an IC50 [5] greater than 100000 nM and an EC50 [6] greater than 50000 nM. The IC50 [7] was greater than 25000 nM, the EC50 [8] was 130 nM and the EC50 [9] was 90 nM. The EC50 [10] was 120 nM, the Kd [11] was 50 nM and the Kd [12] was 50 nM. It also gave a Kd [13] of 50 nM, a Kd [14] of 3900 nM and a Kd [15] of 3900 nM. It also gave a Kd [16] of 150 nM and a Kd [17] of 90 nM.
